In ChEMBL document CHEMBL2417499, “Structure-activity relationship studies of Niemann-Pick type C1-like 1 (NPC1L1) ligands identified by screening assay monitoring pharmacological chaperone effect” (Bioorg Med Chem, 2013):
pEC50: −log10 of the molar value. The source made the active and inactive calls. The calls are words filed in the database; no cut-off is given here.

Key:
[1] = Binding affinity to human GFP-tagged NTD-deleted NPC1L1 L1072T/L1168I mutant expressed in HEK293 cells assessed as localization to plasma membrane after 24 hrs by fluorescence microscopic analysis; format: cell-based
Procedure, shortened: (§1)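 HEK293 cells stably expressing the GFP-tagged construct (G418 0.4 mg/mL) were seeded at 6,000 cells/well in DMEM with 1% FBS on poly-lysine-coated glass. On day 2 they were treated for 24 h, final DMSO 0.1%. Cells were fixed in 3.7% formaldehyde and imaged at ×100. Across 25 images, cells were scored ER 0 to PM 1 and averaged as % plasma membrane localization. EC50 was taken from this score.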

[2] = Binding affinity to human GFP-tagged NPC1L1 L1072T/L1168I mutant expressed in HEK293 cells assessed as localization to endoplasmic reticulum and plasma membrane after 24 hrs by fluorescence microscopic analysis; format: cell-based; conditions: for pEC50: read-out: EC50; procedure, shortened: as §1
[3] = molecular target: T1, NPC intracellular cholesterol transporter 1 (Homo sapiens) (UniProt O15118); assay: Binding affinity to NPC1 (unknown origin)
T1 sequence (whole entry): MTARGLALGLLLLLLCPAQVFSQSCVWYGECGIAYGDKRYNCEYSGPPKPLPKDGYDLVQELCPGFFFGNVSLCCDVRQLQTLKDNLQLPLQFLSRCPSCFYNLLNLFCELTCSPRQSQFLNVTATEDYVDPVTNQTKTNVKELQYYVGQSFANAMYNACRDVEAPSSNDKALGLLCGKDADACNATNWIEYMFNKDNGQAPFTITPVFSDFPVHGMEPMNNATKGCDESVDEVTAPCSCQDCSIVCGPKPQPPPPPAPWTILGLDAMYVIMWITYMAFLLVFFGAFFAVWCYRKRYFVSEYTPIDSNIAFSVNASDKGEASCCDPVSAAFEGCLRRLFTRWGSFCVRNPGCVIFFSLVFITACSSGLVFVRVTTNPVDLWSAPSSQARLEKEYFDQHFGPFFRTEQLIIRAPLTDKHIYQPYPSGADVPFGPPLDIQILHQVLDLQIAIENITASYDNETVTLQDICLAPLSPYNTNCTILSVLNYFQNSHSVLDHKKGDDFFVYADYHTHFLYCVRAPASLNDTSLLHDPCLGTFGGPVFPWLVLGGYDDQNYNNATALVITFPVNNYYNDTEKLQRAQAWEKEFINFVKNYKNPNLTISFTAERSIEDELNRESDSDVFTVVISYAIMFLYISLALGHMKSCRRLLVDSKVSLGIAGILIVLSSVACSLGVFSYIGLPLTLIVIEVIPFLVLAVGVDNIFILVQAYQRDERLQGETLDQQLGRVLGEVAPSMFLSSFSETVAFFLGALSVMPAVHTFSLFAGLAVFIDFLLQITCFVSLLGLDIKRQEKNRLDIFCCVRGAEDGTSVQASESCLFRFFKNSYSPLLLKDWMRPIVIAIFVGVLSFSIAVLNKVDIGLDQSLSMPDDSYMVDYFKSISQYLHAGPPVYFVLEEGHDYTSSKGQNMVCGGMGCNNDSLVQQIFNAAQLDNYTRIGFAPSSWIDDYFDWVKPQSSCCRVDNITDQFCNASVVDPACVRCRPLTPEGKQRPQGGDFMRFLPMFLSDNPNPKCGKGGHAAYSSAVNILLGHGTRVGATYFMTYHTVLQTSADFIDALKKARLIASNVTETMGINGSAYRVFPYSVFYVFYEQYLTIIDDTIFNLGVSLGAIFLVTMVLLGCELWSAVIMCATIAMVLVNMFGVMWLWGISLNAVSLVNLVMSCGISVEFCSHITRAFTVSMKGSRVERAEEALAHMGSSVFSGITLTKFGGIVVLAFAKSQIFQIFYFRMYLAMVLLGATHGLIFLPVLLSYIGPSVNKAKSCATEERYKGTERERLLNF

HEK293 [4] = assay: Binding affinity to human GFP-tagged NPC1L1 L1072T/L1168I mutant expressed in HEK293 cells assessed as localization to endoplasmic reticulum and plasma membrane at 10 uM after 24 hrs by fluorescence microscopic analysis; format: cell-based
Procedure, shortened: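 HEK293 cells stably expressing NPC1L1-GFP mutant from a CMV promoter, kept under G418 (0.4 mg/mL). Seeded at 6,000 cells/well on poly-lysine-coated glass in DMEM with 1% FBS. Dosed next day in 0.1% DMSO final for 24 h, then fixed in 3.7% formaldehyde and imaged at ×100. Each cell in 25 images scored ER 0 to PM 1; mean reported as % plasma membrane localization.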

HEK293 [5] = assay: Binding affinity to human GFP-tagged NPC1L1 L1072T/L1168I mutant expressed in HEK293 cells assessed as protein stabilization after 24 hrs by fluorescence assay; format: cell-based
Procedure, shortened: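 Stable HEK293 lines were grown to 70% confluency in phenol red-free medium in 12-well plates and exposed to vehicle or compound for 24 h. Supernatant GFP fluorescence was read and normalized to BCA total protein, n = 3.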

HEK293 [6] = assay: Cytotoxicity against HEK293 cells transfected with human GFP-tagged NPC1L1 L1072T/L1168I mutant; format: cell-based

SMILES | pEC50 [2] | also measured
C[C@H](CCC(=O)N(C)C)[C@H]1CC[C@H]2[C@@H]3CC=C4C[C@@H](OC(=O)N(C)C)CC[C@]4(C)[C@H]3CC[C@]12C | 5.96 | pEC50 [1]: 5.33
C[C@H](CCCC(C)(C)O)[C@H]1CC[C@H]2[C@@H]3CC=C4C[C@@H](O)CC[C@]4(C)[C@H]3CC[C@]12C | 5.64 | Activity [3]: Active
CCCCN(CCCC)C(=O)CC[C@@H](C)[C@H]1CC[C@H]2[C@@H]3CC=C4C[C@@H](O)CC[C@]4(C)[C@H]3CC[C@]12C | < 5.52 | 
C[C@H](CCCO)[C@H]1CC[C@H]2[C@@H]3CC=C4C[C@@H](O)CC[C@]4(C)[C@H]3CC[C@]12C |  | EC50 [2]: Not Active
CC(C)CCC[C@@H](C)[C@H]1CC[C@H]2[C@@H]3[C@@H](O)C=C4C[C@@H](O)CC[C@]4(C)[C@H]3CC[C@]12C | 5.00 | 
CC(C)CCC[C@@H](C)[C@H]1CC[C@H]2[C@@H]3C[C@@H](O)[C@H]4C[C@@H](O)CC[C@]4(C)[C@H]3CC[C@]12C | 5.01 | 
CC(C)CCC[C@@H](C)[C@H]1CC[C@H]2[C@@H]3C(=O)C=C4C[C@@H](OC(=O)N(CCO)CCO)CC[C@]4(C)[C@H]3CC[C@]12C | 5.42 | 
CC(C)CCC[C@@H](C)[C@H]1CC[C@H]2[C@@H]3CC(=O)[C@H]4C[C@@H](OC(=O)N(CCO)CCO)CC[C@]4(C)[C@H]3CC[C@]12C | 5.42 | 
C[C@H](CCC(=O)N(C)C)[C@H]1CC[C@H]2[C@@H]3CC=C4C[C@@H](OC(=O)N5CCN(C)CC5)CC[C@]4(C)[C@H]3CC[C@]12C | 5.54 | pEC50 [1]: < 5.00
C[C@]12CC[C@H](O)CC1=CC[C@@H]1[C@@H]2CC[C@]2(C)C(=O)CC[C@@H]12 |  | Activity (HEK293 [4]): inactive
CC(C)CCC[C@@H](C)[C@H]1CC[C@H]2[C@@H]3CC=C4C[C@@H](O)CC[C@]4(C)[C@H]3CC[C@]12C |  | Activity (HEK293 [4]): inactive
CCN(CC)C(=O)O[C@H]1CC[C@@]2(C)C(=CC[C@H]3[C@@H]4CC[C@H]([C@H](C)CCC(=O)N(C)C)[C@@]4(C)CC[C@@H]32)C1 | 5.74 | pEC50 [1]: 5.38
CCCN(CCC)C(=O)O[C@H]1CC[C@@]2(C)C(=CC[C@H]3[C@@H]4CC[C@H]([C@H](C)CCC(=O)N(C)C)[C@@]4(C)CC[C@@H]32)C1 | 5.52 | pEC50 [1]: 5.10
CC(C)CCC[C@@H](C)[C@H]1CC[C@H]2[C@@H]3CC=C4C[C@@H](OC(=O)N(CCO)CCO)CC[C@]4(C)[C@H]3CC[C@]12C |  | EC50 [2]: Not Active
CC(C)CCC[C@@H](C)[C@H]1CC[C@H]2[C@@H]3C[C@@H](O)[C@@]4(O)C[C@@H](OC(=O)N(CCO)CCO)CC[C@]4(C)[C@H]3CC[C@]12C | 5.09 | 
CC(C)CCC[C@@H](C)[C@H]1CC[C@H]2[C@@H]3CC(=O)[C@H]4C[C@@H](O)CC[C@]4(C)[C@H]3CC[C@]12C [5alpha-CHOLESTAN-3beta-OL-6-ONE] | 5.55 | 
CC(C)CCC[C@@H](C)[C@H]1CC[C@H]2[C@@H]3CC=C4C[C@@H](O)CC[C@]4(CO)[C@H]3CC[C@]12C |  | Activity (HEK293 [4]): inactive; Activity (HEK293 [5]): inactive

SMILES | pEC50 [2] | also measured
C[C@H](CCC(=O)N(C)C)[C@H]1CC[C@H]2[C@@H]3CC=C4C[C@@H](OC(=O)N5CCOCC5)CC[C@]4(C)[C@H]3CC[C@]12C | 5.64 | pEC50 [1]: 5.21
CC(C)CC[C@@H](O)[C@@H](C)[C@H]1CC[C@H]2[C@@H]3CC=C4C[C@@H](O)CC[C@]4(C)[C@H]3CC[C@]12C |  | Activity (HEK293 [4]): inactive
CC(C)CCC[C@@H](C)[C@H]1CC[C@H]2[C@@H]3C[C@@H](O)[C@H]4C[C@@H](OC(=O)N(CCO)CCO)CC[C@]4(C)[C@H]3CC[C@]12C | 5.70 | 
CCN(CC)C(=O)CC[C@@H](C)[C@H]1CC[C@H]2[C@@H]3CC=C4C[C@@H](O)CC[C@]4(C)[C@H]3CC[C@]12C |  | Activity (HEK293 [6]): Toxic
C[C@H](CCC(=O)N(C)C)[C@H]1CC[C@H]2[C@@H]3CC=C4C[C@@H](OC(N)=O)CC[C@]4(C)[C@H]3CC[C@]12C | 5.07 | pEC50 [1]: < 5.00
CC(C)CC[C@H](O)[C@@H](C)[C@H]1CC[C@H]2[C@@H]3CC=C4C[C@@H](O)CC[C@]4(C)[C@H]3CC[C@]12C |  | Activity [3]: Active; Activity (HEK293 [4]): inactive
CNC(=O)CC[C@@H](C)[C@H]1CC[C@H]2[C@@H]3CC=C4C[C@@H](O)CC[C@]4(C)[C@H]3CC[C@]12C | < 5.00 | 
CC(C)CCC[C@@H](C)[C@H]1CC[C@H]2[C@@H]3C(=O)C=C4C[C@@H](O)CC[C@]4(C)[C@H]3CC[C@]12C [7-OXOCHOLESTEROL] | 5.01 | 
C[C@H](CCC(=O)O)[C@H]1CC[C@H]2[C@@H]3CC=C4C[C@@H](O)CC[C@]4(C)[C@H]3CC[C@]12C | < 5.00 | 
CC(C)CCC[C@](C)(O)[C@H]1CC[C@H]2[C@@H]3CC=C4C[C@@H](O)CC[C@]4(C)[C@H]3CC[C@@]21C |  | Activity (HEK293 [4]): inactive
C[C@H](CCC(=O)N(C)C)[C@H]1CC[C@H]2[C@@H]3CC=C4C[C@@H](O)CC[C@]4(C)[C@H]3CC[C@]12C | 6.10 | 
CC(C)CCC[C@@H](C)[C@H]1CC[C@H]2[C@@H]3C[C@H](O)[C@H]4C[C@@H](OC(=O)N(CCO)CCO)CC[C@]4(C)[C@H]3CC[C@]12C | 5.96 | 
CC(C)CCC[C@@H](C)[C@H]1CC[C@H]2[C@@H]3C[C@H](O)[C@H]4C[C@@H](O)CC[C@]4(C)[C@H]3CC[C@]12C | 5.07 | 
C[C@H](CCC(N)=O)[C@H]1CC[C@H]2[C@@H]3CC=C4C[C@@H](O)CC[C@]4(C)[C@H]3CC[C@]12C | < 5.00 | 
CCCN(CCC)C(=O)CC[C@@H](C)[C@H]1CC[C@H]2[C@@H]3CC=C4C[C@@H](O)CC[C@]4(C)[C@H]3CC[C@]12C |  | Activity (HEK293 [6]): Toxic
CC(C)CCC[C@@H](C)[C@H]1CC[C@H]2[C@@H]3[C@@H](O)C=C4C[C@@H](OC(=O)N(CCO)CCO)CC[C@]4(C)[C@H]3CC[C@]12C | 5.70 | 
C[C@H](CCC(C)(C)O)[C@H]1CC[C@H]2[C@@H]3CC=C4C[C@@H](O)CC[C@]4(C)[C@H]3CC[C@]12C | < 5.00 | 
